This sample holds only a part of the variants without activity.
B1: tRNA (parent)
chain: GUUCCGUUGGCGUAAUGGUAACGCGUCUCCCUCCUAAGGAGAAGACUGCGGGUUCGAGUCCCGUACGGAACG

Variants of: B1
Experiment: yeast fitness relative to wild type (ratio to wild type); higher = fitter; tRNA-Arg(CCU), competitive growth, 37 C, YPD
How it was run: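 Changes in genotype frequencies gave Darwinian fitness relative to wild type. Frequencies were read by 100-nucleotide paired-end sequencing of gene amplicons before and after pooled Saccharomyces cerevisiae strains, carrying tRNA-Arg(CCU) gene variants at the native locus, were competed in YPD at 37°C for 24 hours in six replicates. A genotype was kept only with ≥ 100 starting reads, and estimates < 0.5 were set to 0.5.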

| Variant | yeast fitness |
| --- | --- |
| C24G C30G A70G | 0.638 |
| C24G C30G C31U U35A A36U G44A | 0.695 |
| C24G C30G C55G | ≤ 0.5 |
| C24G C30G U59G | 0.64 |
| C24G C30U | 0.553 |
| C24G C30U A40G G44A U47C G51C | ≤ 0.5 |
| C24G C30U A43U C60G A65C | ≤ 0.5 |
| C24G C30U C34A C60U | ≤ 0.5 |
| C24G C30U C34U | ≤ 0.5 |
| C24G C30U C34U C55A | ≤ 0.5 |
| C24G C30U C49G | 0.664 |
| C24G C31A C33U U35A A57G U64C | ≤ 0.5 |
| C24G C31G A45G C60G | ≤ 0.5 |
| C24G C31G C33A G50C C55G A57U C62U | ≤ 0.5 |
| C24G C31G C33A G50C C55G A57U C62U U64C | ≤ 0.5 |
| C24G C31G C33U C46G U54G G67U | 0.645 |
| C24G C31G G51A | ≤ 0.5 |
| C24G C31G G68A A70U | ≤ 0.5 |
| C24G C31U A37G G50C A57U | 0.648 |
| C24G C31U A43G A45C U64A | ≤ 0.5 |
| C24G C31U C33A G50C | ≤ 0.5 |

| Variant | yeast fitness |
| --- | --- |
| C24G C31U C33G A42C A43U | 0.574 |
| C24G C31U C60G | ≤ 0.5 |
| C24G C31U C61U | ≤ 0.5 |
| C24G C31U G41C C46G G63C | ≤ 0.5 |
| C24G C31U G48A C49U | 0.785 |
| C24G C31U G50C | 0.56 |
| C24G C33A C62A | ≤ 0.5 |
| C24G C33G | 0.666 |
| C24G C33G A36C A37C A42C A45G A65U | ≤ 0.5 |
| C24G C33G A36C A37C A42C C60U G67U | ≤ 0.5 |
| C24G C33G C55U | ≤ 0.5 |
| C24G C33G C60A G63A | ≤ 0.5 |
| C24G C33G C66U | ≤ 0.5 |
| C24G C33G G63A | ≤ 0.5 |
| C24G C33G U53C C55U A70G | 0.57 |
| C24G C33U | 0.646 |
| C24G C33U A37U C55A G68C | ≤ 0.5 |
| C24G C33U A37U G38A | ≤ 0.5 |
| C24G C33U A43G | ≤ 0.5 |
| C24G C33U A43G U47A | 0.682 |
| C24G C33U A43G U47A C60A | ≤ 0.5 |

| Variant | yeast fitness |
| --- | --- |
| C24G C33U A65U | ≤ 0.5 |
| C24G C33U C49G A57U C61G | ≤ 0.5 |
| C24G C33U C60G | 0.519 |
| C24G C33U C62A A70G | ≤ 0.5 |
| C24G C33U U35A C61G | ≤ 0.5 |
| C24G C33U U59C | ≤ 0.5 |
| C24G C34A U35A C46U G48A C60G C66U | 0.558 |
| C24G C34G A40G A45C C66G A69U | 0.596 |
| C24G C34G A43U G67C | ≤ 0.5 |
| C24G C34G G38C C62G A69C | ≤ 0.5 |
| C24G C34G G48A U54A G63C | ≤ 0.5 |
| C24G C34G G50C C61U | ≤ 0.5 |
| C24G C34G G52A | 0.602 |
| C24G C34U A36C | ≤ 0.5 |
| C24G C34U A36C C46A U54A A57G | 0.566 |
| C24G C34U U35A A42C C66A | ≤ 0.5 |
| C24G C34U U47A | ≤ 0.5 |
| C24G C46G C66U | ≤ 0.5 |
| C24G C46G G48A C55U U64A A69C | 0.5 |
| C24G C46U C49G G51C C66G | 0.639 |
| C24G C46U G50A G56C C62A C66U | ≤ 0.5 |

| Variant | yeast fitness |
| --- | --- |
| C24G C46U G58C C61U | 0.597 |
| C24G C49A C62G G68U | ≤ 0.5 |
| C24G C49A U53A G67A | ≤ 0.5 |
| C24G C49G | 0.544 |
| C24G C49G G56A | 0.574 |
| C24G C49U | 0.576 |
| C24G C49U A57U | ≤ 0.5 |
| C24G C49U C61A | ≤ 0.5 |
| C24G C49U G51A C61A A69U | ≤ 0.5 |
| C24G C55A | 0.66 |
| C24G C55A A65U | ≤ 0.5 |
| C24G C55A A70C | ≤ 0.5 |
| C24G C55G | 0.649 |
| C24G C55U A65G | 0.546 |
| C24G C55U C61A | 0.515 |
| C24G C55U G68C | ≤ 0.5 |
| C24G C55U U64A | 0.674 |
| C24G C60A G67A | 0.693 |
| C24G C60A U64A | 0.607 |
| C24G C60G A70G | ≤ 0.5 |
